Columns and labels:
Mus musculus [1] = assay: Number of Plasmodium berghei infected mice died on day 16 at 640 mg/kg; type: functional
In short: (§1)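 Male mice infected with drug-sensitive P. berghei KBG 173; single subcutaneous dose given 3 days postinfection, five mice per dose; survival followed, with cure (C) meaning survival to 60 days postinfection and deaths 0–2 days after treatment scored as toxicity (T).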

Mus musculus [2] = assay: Number of Plasmodium berghei infected mice died at 160 mg/kg; Curative; type: functional; in short: as §1
Mus musculus [3] = assay: Number of Plasmodium berghei infected mice died on day 12 at 40 mg/kg; type: functional; in short: as §1
Mus musculus [4] = assay: Number of Plasmodium berghei infected mice died on day 13 at 160 mg/kg; type: functional; in short: as §1
Plasmodium falciparum [5] = assay: Antimalarial activity against Plasmodium falciparum D6 in vitro.; type: functional, organism-based
Mus musculus [6] = assay: Number of Plasmodium berghei infected mice died on day 9 at 40 mg/kg; type: functional
Mus musculus [7] = assay: Number of Plasmodium berghei infected mice died on day 14 at 160 mg/kg; type: functional; in short: as §1
Mus musculus [8] = assay: Number of Plasmodium berghei infected mice died on day 17 at 160 mg/kg; type: functional; in short: as §1
Mus musculus [9] = assay: Number of Plasmodium berghei infected mice died on day 22 at 640 mg/kg; type: functional; in short: as §1
Plasmodium falciparum [10] = assay: In vitro antimalarial activity against chloroquine-resistant Plasmodium falciparum W2; type: functional, organism-based
Mus musculus [11] = assay: Number of Plasmodium berghei infected mice died on day 13 at 40 mg/kg; type: functional; in short: as §1
Mus musculus [12] = assay: Number of Plasmodium berghei infected mice died at 640 mg/kg; Curative; type: functional; in short: as §1
Mus musculus [13] = assay: Number of Plasmodium berghei infected mice died on day 20 at 640 mg/kg; type: functional; in short: as §1
Mus musculus [14] = assay: Number of Plasmodium berghei infected mice died on day 18 at 640 mg/kg; type: functional; in short: as §1
Mus musculus [15] = assay: Number of Plasmodium berghei infected mice died on day 8 at 40 mg/kg; type: functional; in short: as §1
Plasmodium falciparum [16] = assay: Inhibition of hematin polymerization in Plasmodium falciparum; type: functional
Mus musculus [17] = assay: Number of Plasmodium berghei infected mice died on day 10 at 160 mg/kg; type: functional; in short: as §1
Mus musculus [18] = assay: Number of Plasmodium berghei infected mice died on day 10 at 40 mg/kg; type: functional; in short: as §1
Mus musculus [19] = assay: (§2) Number of Plasmodium berghei infected mice died on day 12 at 640 mg/kg; type: functional; in short: as §1
Mus musculus [20] = assay: Number of Plasmodium berghei infected mice died on day 13 at 640 mg/kg; type: functional; in short: as §1
Mus musculus [21] = assay: Number of Plasmodium berghei infected mice died on day 12 at 160 mg/kg; type: functional; in short: as §1
Mus musculus [22] = assay: (§3) Number of Plasmodium berghei infected mice died on day 7 at 40 mg/kg; type: functional
Mus musculus [23] = assay: Number of Plasmodium berghei infected mice died on day 11 at 160 mg/kg; type: functional
Mus musculus [24] = assay: Number of Plasmodium berghei infected mice died on day 26 at 160 mg/kg; type: functional; in short: as §1
Mus musculus [25] = assay: Number of Plasmodium berghei infected mice died on day 11 at 40 mg/kg; type: functional; in short: as §1
Mus musculus [26] = assay: Number of Plasmodium berghei infected mice died on day 19 at 640 mg/kg; type: functional; in short: as §1
Plasmodium falciparum [27] = assay: In vitro inhibition of hematin polymerization in Plasmodium falciparum; type: functional
Mus musculus [28] = assay: Number of Plasmodium berghei infected mice died on day 14 at 640 mg/kg; type: functional; in short: as §1
Mus musculus [29] = assay: Number of Plasmodium berghei infected mice cured after administration of a compound dose 640 mg/kg; type: functional
Mus musculus [30] = assay: (§4) Number of Plasmodium berghei infected mice died on day 6 at 160 mg/kg; type: functional; in short: as §1
Mus musculus [31] = assay: as §3; type: functional; in short: as §1; remark: listed apart in the source
Mus musculus [32] = assay: Number of Plasmodium berghei infected mice died on day 7 at 160 mg/kg; type: functional; in short: as §1
Mus musculus [33] = assay: Number of Plasmodium berghei infected mice died on day 7 at 640 mg/kg; type: functional; in short: as §1
Mus musculus [34] = assay: (§5) Number of Plasmodium berghei infected mice died on day 6 at 40 mg/kg; type: functional; in short: as §1
Mus musculus [35] = assay: Number of Plasmodium berghei infected mice died on day 16 at 160 mg/kg; type: functional; in short: as §1
Mus musculus [36] = assay: Number of Plasmodium berghei infected mice cured after administration of the dose 640 mg/kg; type: functional; in short: as §1
Mus musculus [37] = assay: Number of Plasmodium berghei infected mice died on day 9 at 160 mg/kg; type: functional; in short: as §1
Mus musculus [38] = assay: Number of Plasmodium berghei infected mice cured after administration of 640 mg/kg; type: functional
Mus musculus [39] = assay: Number of Plasmodium berghei infected mice cured after administration of 160 mg/kg dose; type: functional
Mus musculus [40] = assay: (§6) Number of Plasmodium berghei infected mice died on day 8 at 160 mg/kg; type: functional; in short: as §1
Mus musculus [41] = assay: Number of Plasmodium berghei infected mice died on day 24 at 640 mg/kg; type: functional; in short: as §1
Mus musculus [42] = assay: Number of Plasmodium berghei infected mice died on day 18 at 160 mg/kg; type: functional; in short: as §1
Mus musculus [43] = assay: Number of Plasmodium berghei infected mice died on day 29 at 640 mg/kg; type: functional; in short: as §1
Mus musculus [44] = assay: as §6; type: functional; remark: listed apart in the source
Mus musculus [45] = assay: as §4; type: functional; remark: listed apart in the source
Mus musculus [46] = assay: Number of Plasmodium berghei infected mice died on day 6 at 640 mg/kg; type: functional
Mus musculus [47] = assay: as §5; type: functional; remark: listed apart in the source
Mus musculus [48] = assay: as §2; type: functional; remark: listed apart in the source
Mus musculus [49] = assay: Number of Plasmodium berghei infected mice died on day 33 at 640 mg/kg; type: functional; in short: as §1
Mus musculus [50] = assay: Number of Plasmodium berghei infected mice died on day 25 at 640 mg/kg; type: functional; in short: as §1
Mus musculus [51] = assay: Number of Plasmodium berghei infected mice died at 640 mg/kg; Toxic; type: functional; in short: as §1
Mus musculus [52] = assay: Number of Plasmodium berghei infected mice died on day 15 at 40 mg/kg; type: functional; in short: as §1
Mus musculus [53] = assay: Number of Plasmodium berghei infected mice died at 40 mg/kg; Curative; type: functional; in short: as §1
Mus musculus [54] = assay: Number of Plasmodium berghei infected mice died on day 20 at 160 mg/kg; type: functional; in short: as §1
Mus musculus [55] = assay: Number of Plasmodium berghei infected mice died on day 23 at 160 mg/kg; type: functional; in short: as §1
Mus musculus [56] = assay: Number of Plasmodium berghei infected mice died on day 16 at 40 mg/kg; type: functional; in short: as §1
Mus musculus [57] = assay: Number of Plasmodium berghei infected mice died on day 14 at 40 mg/kg; type: functional; in short: as §1

SMILES | Number (Mus musculus [4]) | IC50 (Plasmodium falciparum [5]) [µM] | Number (Mus musculus [6]) | IC50 (Plasmodium falciparum [10]) [µM] | Number (Mus musculus [15]) | IC50 (Plasmodium falciparum [16]) [µM] | Number (Mus musculus [17]) | Number (Mus musculus [20]) | Number (Mus musculus [22]) | IC50 (Plasmodium falciparum [27]) [µM] | Number (Mus musculus [28]) | Number (Mus musculus [31]) | Number (Mus musculus [42]) | other results
Clc1ccc2c(NCCN3CCN(c4ccnc5cc(Cl)ccc45)CC3)ccnc2c1 | 3 | 0.0012 | 1 | 0.009 | 1 | 5 |  |  |  |  |  |  |  | Number (Mus musculus [1]): 1; Number (Mus musculus [2]): 1; Number (Mus musculus [3]): 1; Number (Mus musculus [7]): 1; Number (Mus musculus [8]): 1; Number (Mus musculus [9]): 1; Number (Mus musculus [11]): 2; Number (Mus musculus [12]): 1; Number (Mus musculus [13]): 1; Number (Mus musculus [14]): 1
Clc1ccc2c(NCCCOCCCCOCCCNc3ccnc4cc(Cl)ccc34)ccnc2c1 |  | 0.022 | 2 | 0.021 | 1 | 19 | 2 | 2 | 1 |  |  |  |  | Number (Mus musculus [18]): 1; Number (Mus musculus [19]): 3; Number (Mus musculus [21]): 1; Number (Mus musculus [23]): 1; Number (Mus musculus [24]): 1
Clc1ccc2c(NCCCOCCOCCOCCCNc3ccnc4cc(Cl)ccc34)ccnc2c1 | 1 | 0.024 | 3 | 0.048 | 1 |  |  |  |  | 20 | 1 |  |  | Number (Mus musculus [25]): 1; Number (Mus musculus [26]): 1; Number (Mus musculus [7]): 2; Number (Mus musculus [21]): 2; Number (Mus musculus [29]): 3
Clc1ccc2c(NCCCCCCNCCCCCCNc3ccnc4cc(Cl)ccc34)ccnc2c1 |  | 0.011 |  | 0.0054 |  |  |  |  |  | 7 |  | 1 |  | Number (Mus musculus [30]): 2; Number (Mus musculus [32]): 3; Number (Mus musculus [33]): 5; Number (Mus musculus [34]): 4
Clc1ccc2c(N3CCN(CN4CCN(c5ccnc6cc(Cl)ccc56)CC4)CC3)ccnc2c1 |  | > 1 |  | > 1 |  |  | 1 |  |  | > 2500 |  | 4 |  | Number (Mus musculus [35]): 1; Number (Mus musculus [36]): 3; Number (Mus musculus [34]): 1; Number (Mus musculus [37]): 3
Clc1ccc2c(NCCOCCOCCNc3ccnc4cc(Cl)ccc34)ccnc2c1 |  | 0.0025 | 2 | 0.0099 |  |  |  |  |  | 15 |  | 2 |  | Number (Mus musculus [38]): 1; Number (Mus musculus [11]): 1; Number (Mus musculus [39]): 1; Number (Mus musculus [40]): 3
Clc1ccc2c(NCCOCCNc3ccnc4cc(Cl)ccc34)ccnc2c1 |  | 0.016 |  | 0.089 | 3 | 20 | 1 | 2 | 1 |  | 1 |  | 1 | Number (Mus musculus [41]): 1; Number (Mus musculus [18]): 1; Number (Mus musculus [43]): 1; Number (Mus musculus [44]): 1; Number (Mus musculus [37]): 2
Clc1ccc2c(NCCCNCCNc3ccnc4cc(Cl)ccc34)ccnc2c1 |  | 0.026 |  | 0.007 |  | 16 |  |  | 1 |  |  |  |  | Number (Mus musculus [45]): 5; Number (Mus musculus [46]): 5; Number (Mus musculus [47]): 4
CN(CCCNc1ccnc2cc(Cl)ccc12)CCCNc1ccnc2cc(Cl)ccc12 | 3 | 0.0059 | 2 | 0.0028 | 2 | 8 |  | 1 |  |  | 1 |  | 2 | Number (Mus musculus [1]): 1; Number (Mus musculus [48]): 1; Number (Mus musculus [25]): 1; Number (Mus musculus [49]): 1
CCN(CC)CCCC(C)Nc1ccnc2cc(Cl)ccc12 (stereo not drawn) [CHLOROQUINE] |  |  |  |  |  |  |  |  |  |  |  |  | 1 | Number (Mus musculus [50]): 1; Number (Mus musculus [2]): 1; Number (Mus musculus [3]): 1; Number (Mus musculus [51]): 3; Number (Mus musculus [52]): 1; Number (Mus musculus [35]): 1; Number (Mus musculus [53]): 1; Number (Mus musculus [54]): 1; Number (Mus musculus [55]): 1; Number (Mus musculus [56]): 1; Number (Mus musculus [57]): 2

Reference: ChEMBL document CHEMBL1131162, “Bisquinolines. 2. Antimalarial N,N-bis(7-chloroquinolin-4-yl)heteroalkanediamines” (J Med Chem, 1998)
